Experimental data collected from several papers.
Lines come from different studies, so protocols differ.
Target: MAP kinase-interacting serine/threonine-protein kinase 1 (MKNK1, Homo sapiens, UniProt Q9BUB5)

SMILES | read-out | mode | technique | tested at | measurement | value
FC(F)(F)c1ccc2c(c1)nc(-c1cccnc1)n2C1CC1 | cell-free assay | – | competition with immobilised ligand | 1 µM | remaining binding | 100%
O=C(Nc1cnn(-c2csc(C(=O)NC3COC3)c2)c1)Nc1ccccc1Cl | enzyme activity | inhibitor | – | 5 µM | remaining activity | 94.3%
CCCCN(CCCC)C(=O)CN1C[C@H](c2cc(OC)c3c(c2)OCO3)[C@@H](C(=O)O)[C@@H]1CC(C)(C)CCC | cell-free assay | – | competition with immobilised ligand | 1 µM | remaining binding | 93.3%
Nc1ncnc2occ(-c3ccc(NC(=O)Nc4cc(C(F)(F)F)ccc4F)cc3)c12 | cell-free assay | inhibitor | – | 20 µM | remaining signal | 0%
CNCc1ccccc1-c1csc([C@H](C)Nc2nc(C)nc3cc(OC)c(OC)cc23)c1 | cell-free assay | – | competition with immobilised ligand | 1 µM | remaining binding | 91%
COc1cc2ncnc(Nc3ccc(Oc4ccccc4)c(C)c3C)c2cc1OC | enzyme activity | inhibitor | – | 1 µM | inhibition | -6%
CNC(=O)c1cc(Oc2ccc(NC(=O)Nc3ccc(Cl)c(C(F)(F)F)c3)cc2)ccn1 | cell-free assay | – | – | 0.5 µM | remaining signal | 75.1%
CN(C)c1ncnc(-c2ccc3nc(Nc4cc(CN5CCN(C(=O)CC(F)(F)F)CC5)ccn4)[nH]c3c2)c1Cl | cell-free assay | – | competition with immobilised ligand | 1 µM | remaining binding | 62%
Cc1sc(C(=O)NC2COC2)cc1-n1cc(NC(=O)Nc2c(F)cccc2Cl)cn1 | enzyme activity | inhibitor | – | 10 µM | remaining activity | 94.2%
Cc1ccc(C(=O)Nc2ccc(CN3CCN(C)CC3)c(C(F)(F)F)c2)cc1C#Cc1cnc2cccnn12 | enzyme activity | inhibitor | – | 23.5 nM | remaining activity | 98%
COc1cc(Nc2c(C#N)cnc3cc(OCCCN4CCN(C)CC4)c(OC)cc23)c(Cl)cc1Cl | cell-free assay | – | – | 0.5 µM | remaining signal | 96.9%
FC(F)c1nc2ccccc2n1-c1nc(N2CCOCC2)nc(N2CCOCC2)n1 | enzyme activity | inhibitor | – | 10 µM | remaining activity | 96%
Nc1nc(Nc2ccccc2)sc1C(=O)c1c(F)cccc1F | enzyme activity | inhibitor | – | 10 µM | remaining activity | 110%
CC[C@H](CO)Nc1nc(NCc2ccccc2)c2ncn(C(C)C)c2n1 | cell-free assay | – | – | 0.5 µM | remaining signal | 96.4%
CC(C)(C)c1nc(-c2cccc(NS(=O)(=O)c3c(F)cccc3F)c2F)c(-c2ccnc(N)n2)s1 | enzyme activity | inhibitor | radiometric | 1 µM | remaining activity | 128%
Cc1nccc(COC(=O)N2C[C@@H]3[C@@H](CNC(=O)c4ccc5[nH]nnc5c4)[C@@H]3C2)n1 | cell-free assay | – | competition with immobilised ligand | 1 µM | remaining binding | 91%
Nc1ncnc2n[nH]c(Nc3ccc(F)cc3)c12 | cell-free assay | – | – | 0.5 µM | remaining signal | 75.2%
Cn1c(=O)n(-c2ccc(C(C)(C)C#N)cc2)c2c3cc(-c4cnc5ccccc5c4)ccc3ncc21 | enzyme activity | inhibitor | – | 10 µM | remaining activity | 101%
COc1cc(Nc2cnc(C#N)c(O[C@H](C)CN(C)C)n2)ncc1-c1cnn(C)c1 | enzyme activity | inhibitor | radiometric | 1 µM | remaining activity | 94%
Cc1nc(C2CCN(C(=O)c3ccc(OC(F)(F)F)cc3N)CC2)c2ncc(N3CCN(C)CC3)cc2n1 | cell-free assay | – | competition with immobilised ligand | 1 µM | remaining binding | 100%
CS(=O)(=O)Nc1cccc(-c2csc(NC(=O)CSc3nc4nccnc4c(=O)n3CCc3ccccc3)n2)c1 | enzyme activity | inhibitor | – | 10 µM | inhibition | -14%
CCS(=O)(=O)c1cc2cc(C[C@](O)(CC(C)(C)c3ccc(F)cc3C(N)=O)C(F)(F)F)[nH]c2cn1 | cell-free assay | – | competition with immobilised ligand | 1 µM | remaining binding | 97%
FC(F)(F)Oc1cccc(-c2cnc3ccc(-c4ccncc4)nn23)c1 | enzyme activity | inhibitor | radiometric | 5 µM | activity vs control | 72%
